Values after ≈ are worked out from the molar mass of the structure shown.
Assays:
Staphylococcus aureus [1] = assay: Minimum inhibitory concentration against X1.1 strain of Staphylococcus aureus; type: functional
Staphylococcus aureus [2] = assay: Minimum inhibitory concentration against S13E strain of Staphylococcus aureus; type: functional
[3] = Minimum inhibitory concentration against res 76 strain of Haemophilus influenzae; type: functional
Streptococcus pneumoniae [4] = assay: Minimum inhibitory concentration against park strain of Streptococcus pneumoniae
[5] = system: Staphylococcus epidermidis; assay: Minimum inhibitory concentration against Epil strain of Staphylococcus epidermidis; type: functional
Streptococcus pyogenes [6] = assay: Minimum inhibitory concentration against C203 strain of Streptococcus pyogenes
Staphylococcus aureus [7] = assay: Minimum inhibitory concentration against V41 strain of Staphylococcus aureus; type: functional
Escherichia coli = assay: Minimum inhibitory concentration against EC14 strain Escherichia coli; type: functional
Streptococcus pyogenes [8] = assay: Minimum inhibitory concentration against Streptococcus pyogenes C203; type: functional
[9] = system: Staphylococcus epidermidis; assay: Minimum inhibitory concentration against 222 strain of Staphylococcus epidermidis; type: functional
Klebsiella pneumoniae = assay: Minimum inhibitory concentration against X68 strain of Klebsiella pneumoniae; type: functional
Staphylococcus aureus [10] = assay: Minimum inhibitory concentration against 3055 strain of Staphylococcus aureus
[11] = Minimum inhibitory concentration against sens CL strain of Haemophilus influenzae; type: functional
Streptococcus pneumoniae [12] = assay: Minimum inhibitory concentration against Park strain of Streptococcus pneumoniae
Salmonella = assay: Minimum inhibitory concentration against X514 strain of Salmonella; type: functional
Klebsiella aerogenes = assay: Minimum inhibitory concentration against EB17 strain of Enterobacter aerogenes; type: functional
[13] = Minimum inhibitory concentration against N9 strain of Shigella sonnei; type: functional
[14] = Oral bioavailability in mouse; type: ADME, organism-based; settings: in vivo
Summary of the method: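 Male Cox mice given water and liquid diet overnight; 20 mg/kg in saline (2 mg/mL) sc or orally; urine from collection cages plus bladder contents over 2 h; activity by agar well assay with Bacillus subtilis ATCC 6633. Bioavailability from percent dose excreted in urine after oral vs parenteral dosing.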

[15] = Dose in urine (24-h urine excretion) in female mongrel dogs after oral administration of single 15 mg/kg dose; type: ADME, organism-based, Canis lupus familiaris; design: dose 15 mg/kg, route oral; settings: dog
Summary of the method: (§1)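 Female mongrel dogs (n=6), bladder catheter; urine collected at intervals after single 15 mg/kg iv or oral solution dose, frozen; antibiotic activity by disk-plate agar diffusion against E. coli MB 3804 with standards in pH 6.0 buffer; percent of dose recovered in urine.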

[16] = Area under plasma concentration vs time curve observed in Rhesus monkeys after, iv administration of single 30 mg/kg dose; type: ADME, organism-based, Macaca mulatta; design: dose 30 mg/kg, route intravenous; settings: rhesus monkey
Summary of the method: (§2)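 Rhesus monkeys, adult males, six animals per compound, each given drug orally and iv; fasted overnight. Single 30 mg/kg solution doses, by nasogastric tube (in water) or saphenous vein (in isotonic lactated Ringer). Plasma sampled at intervals, frozen at -70 °C, antibacterial activity by microbiological assay. AUC in μg min/mL; oral bioavailability from oral vs iv AUC.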

Canis familiaris [17] = assay: Area under plasma concentration vs time curve observed in female mongrel dogs after, oral administration of single 15 mg/kg dose; type: ADME, organism-based, Canis lupus familiaris; design: dose 15 mg/kg, route oral; settings: dog, in vivo
Summary of the method: (§3)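 Six female mongrel dogs (14-23 kg) fasted overnight, bladder catheterized; single 15 mg/kg solution doses by stomach tube (in water, total 500 mL) or cephalic vein (saline or pH 6.0 NaCl/phosphate/acetate buffer). Plasma sampled at intervals; activity by disk-plate agar diffusion against E. coli MB 3804, standards in dog serum or buffer. AUC μg min/mL, mean ± SEM; BA from iv vs po AUC and urinary recovery.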

[18] = Dose in urine (24-h urine excretion) in female mongrel dogs after iv administration of single 15 mg/kg dose; type: ADME, organism-based, Canis lupus familiaris; design: dose 15 mg/kg, route intravenous; settings: dog; summary of the method: as §1
Canis familiaris [19] = assay: Area under plasma concentration vs time curve observed in female mongrel dogs after, iv administration of single 15 mg/kg dose; type: ADME, organism-based, Canis lupus familiaris; design: dose 15 mg/kg, route intravenous; settings: dog, in vivo; summary of the method: as §3
[20] = Oral bioavailability in Rhesus monkey; type: ADME, organism-based, Macaca mulatta; settings: in vivo; summary of the method: as §2
[21] = Oral bioavailability in dog (female mongrel); type: ADME, organism-based, Canis lupus familiaris; settings: in vivo; summary of the method: as §3
[22] = Area under plasma concentration vs time curve observed in Rhesus monkeys after oral administration of single 30 mg/kg dose; type: ADME, organism-based, Macaca mulatta; design: dose 30 mg/kg, route oral; settings: rhesus monkey; summary of the method: as §2
Streptococcus pyogenes [23] = assay: Minimum inhibitory concentration against C203 strain of Streptococcus pyogenes; remark: listed apart in the source

Compound	MIC (Staphylococcus aureus [1]) [µg/mL]	MIC (Staphylococcus aureus [2]) [µg/mL]	MIC [3] [µg/mL]	MIC (Streptococcus pneumoniae [4]) [µg/mL]	MIC [5] [µg/mL]	MIC (Streptococcus pyogenes [6]) [µg/mL]	MIC (Staphylococcus aureus [7]) [µg/mL]	MIC (Escherichia coli) [µg/mL]	MIC (Streptococcus pyogenes [8]) [µg/mL]	MIC [9] [µg/mL]	MIC (Klebsiella pneumoniae) [µg/mL]	MIC (Staphylococcus aureus [10]) [µg/mL]	MIC [11] [µg/mL]	MIC (Streptococcus pneumoniae [12]) [µg/mL]	MIC (Salmonella) [µg/mL]	MIC (Klebsiella aerogenes) [µg/mL]	MIC [13] [µg/mL]	bioavailability [14] [%]	further results
O=C(Cc1csc2ccc(Cl)cc12)N[C@@H]1C(=O)N2C(C(=O)O)=C(Cl)CS[C@H]12	0.03 (≈ 0.0677 µM)	2 (≈ 4.51 µM)	0.25 (≈ 0.564 µM)	0.02 (≈ 0.0451 µM)	0.5 (≈ 1.13 µM)	0.03 (≈ 0.0677 µM)	2 (≈ 4.51 µM)	64 (≈ 144 µM)	0.015 (≈ 0.0338 µM)	0.125 (≈ 0.282 µM)	128 (≈ 289 µM)	0.06 (≈ 0.135 µM)	1 (≈ 2.26 µM)	0.015 (≈ 0.0338 µM)	128 (≈ 289 µM)	128 (≈ 289 µM)	128 (≈ 289 µM)		
O=C(Cc1ccsc1)N[C@@H]1C(=O)N2C(C(=O)O)=C(Cl)CS[C@H]12	0.5 (≈ 1.39 µM)	16 (≈ 44.6 µM)	1 (≈ 2.79 µM)		4 (≈ 11.1 µM)		8 (≈ 22.3 µM)	8 (≈ 22.3 µM)	0.125 (≈ 0.348 µM)	1 (≈ 2.79 µM)	2 (≈ 5.57 µM)		1 (≈ 2.79 µM)	0.125 (≈ 0.348 µM)	1 (≈ 2.79 µM)	> 128	32 (≈ 89.2 µM)	47	
O=C(Cc1cccs1)N[C@@H]1C(=O)N2C(C(=O)O)=C(Cl)CS[C@H]12	0.5 (≈ 1.39 µM)	16 (≈ 44.6 µM)	1 (≈ 2.79 µM)	0.25 (≈ 0.697 µM)	2 (≈ 5.57 µM)	0.125 (≈ 0.348 µM)	16 (≈ 44.6 µM)	4 (≈ 11.1 µM)	0.125 (≈ 0.348 µM)	1 (≈ 2.79 µM)	2 (≈ 5.57 µM)	0.5 (≈ 1.39 µM)	1 (≈ 2.79 µM)	0.125 (≈ 0.348 µM)	2 (≈ 5.57 µM)	64 (≈ 178 µM)	32 (≈ 89.2 µM)	44	dose excreted [15]: 17%; AUC [16]: 43200 ng·h/mL; AUC (Canis familiaris [17]): 15500 ng·h/mL; dose excreted [18]: 75%; AUC (Canis familiaris [19]): 75300 ng·h/mL; bioavailability [20]: 13.1%; bioavailability [21]: 21%; AUC [22]: 5670 ng·h/mL
COC1=C(C(=O)O)N2C(=O)[C@@H](NC(=O)Cc3csc(N)n3)[C@H]2SC1	8 (≈ 21.6 µM)	> 128	8 (≈ 21.6 µM)		128 (≈ 346 µM)		32 (≈ 86.4 µM)	8 (≈ 21.6 µM)	0.5 (≈ 1.35 µM)	32 (≈ 86.4 µM)	8 (≈ 21.6 µM)		8 (≈ 21.6 µM)	2 (≈ 5.4 µM)	2 (≈ 5.4 µM)	32 (≈ 86.4 µM)	32 (≈ 86.4 µM)	< 5	
O=C(Cc1ccccc1)N[C@@H]1C(=O)N2C(C(=O)O)=C(Cl)CS[C@H]12	0.5 (≈ 1.42 µM)	32 (≈ 90.7 µM)	1 (≈ 2.83 µM)	0.25 (≈ 0.709 µM)	2 (≈ 5.67 µM)	0.125 (≈ 0.354 µM)	16 (≈ 45.4 µM)	8 (≈ 22.7 µM)	0.125 (≈ 0.354 µM)	1 (≈ 2.83 µM)	4 (≈ 11.3 µM)	0.5 (≈ 1.42 µM)	1 (≈ 2.83 µM)	0.125 (≈ 0.354 µM)	4 (≈ 11.3 µM)	> 128	64 (≈ 181 µM)	37	dose excreted [15]: 15%; AUC [16]: 58300 ng·h/mL; AUC (Canis familiaris [17]): 16200 ng·h/mL; dose excreted [18]: 67%; AUC (Canis familiaris [19]): 97300 ng·h/mL; bioavailability [20]: 15.1%; bioavailability [21]: 17%; AUC [22]: 8830 ng·h/mL
COC1=C(C(=O)O)N2C(=O)[C@@H](NC(=O)COc3ccccc3)[C@H]2SC1	2 (≈ 5.49 µM)	16 (≈ 43.9 µM)	4 (≈ 11 µM)		8 (≈ 22 µM)		32 (≈ 87.8 µM)	> 128	1 (≈ 2.74 µM)	2 (≈ 5.49 µM)	> 128		4 (≈ 11 µM)	1 (≈ 2.74 µM)	> 128	> 128	> 128	14	
O=C(Cc1ccc(O)cc1)N[C@@H]1C(=O)N2C(C(=O)O)=C(Cl)CS[C@H]12	2 (≈ 5.42 µM)	128 (≈ 347 µM)	2 (≈ 5.42 µM)		8 (≈ 21.7 µM)		16 (≈ 43.4 µM)	32 (≈ 86.8 µM)	0.125 (≈ 0.339 µM)	2 (≈ 5.42 µM)	8 (≈ 21.7 µM)		2 (≈ 5.42 µM)	0.25 (≈ 0.678 µM)	8 (≈ 21.7 µM)	> 128	128 (≈ 347 µM)	14	
O=C(Cc1csc(Cl)n1)N[C@@H]1C(=O)N2C(C(=O)O)=C(Cl)CS[C@H]12														0.5 (≈ 1.27 µM)	8 (≈ 20.3 µM)	> 128	64 (≈ 162 µM)	56	
C=CC1=C(C(=O)O)N2C(=O)[C@@H](NC(=O)COc3ccccc3)[C@H]2SC1	0.25 (≈ 0.694 µM)	16 (≈ 44.4 µM)	1 (≈ 2.77 µM)	0.25 (≈ 0.694 µM)	8 (≈ 22.2 µM)	0.125 (≈ 0.347 µM)	16 (≈ 44.4 µM)	> 128	0.125 (≈ 0.347 µM)	0.5 (≈ 1.39 µM)	> 128	0.25 (≈ 0.694 µM)	4 (≈ 11.1 µM)	0.125 (≈ 0.347 µM)	> 128	> 128	> 128	36	
COCC1=C(C(=O)O)N2C(=O)[C@@H](NC(=O)COc3ccccc3)[C@H]2SC1	0.25 (≈ 0.661 µM)	32 (≈ 84.6 µM)	2 (≈ 5.29 µM)		0.5 (≈ 1.32 µM)		0.5 (≈ 1.32 µM)	> 128	0.06 (≈ 0.159 µM)	0.25 (≈ 0.661 µM)	> 128		2 (≈ 5.29 µM)	0.125 (≈ 0.33 µM)	> 128	> 128	> 128	19	
O=C(COc1ccccc1)N[C@@H]1C(=O)N2C(C(=O)O)=CCS[C@H]12	0.5 (≈ 1.5 µM)	16 (≈ 47.9 µM)	8 (≈ 23.9 µM)	0.25 (≈ 0.748 µM)	2 (≈ 5.98 µM)	0.25 (≈ 0.748 µM)	16 (≈ 47.9 µM)	32 (≈ 95.7 µM)	0.5 (≈ 1.5 µM)	0.5 (≈ 1.5 µM)	> 128	0.5 (≈ 1.5 µM)	32 (≈ 95.7 µM)	1 (≈ 2.99 µM)	> 128	> 128	> 128	22	
C=CC1=C(C(=O)O)N2C(=O)[C@@H](NC(=O)Cc3csc(N)n3)[C@H]2SC1	1 (≈ 2.73 µM)	16 (≈ 43.7 µM)	2 (≈ 5.46 µM)		8 (≈ 21.8 µM)		8 (≈ 21.8 µM)	4 (≈ 10.9 µM)	0.125 (≈ 0.341 µM)	1 (≈ 2.73 µM)	2 (≈ 5.46 µM)		4 (≈ 10.9 µM)	0.5 (≈ 1.36 µM)	2 (≈ 5.46 µM)	128 (≈ 349 µM)		25	
Cc1nc(CC(=O)N[C@@H]2C(=O)N3C(C(=O)O)=C(Cl)CS[C@H]23)cs1														1 (≈ 2.67 µM)	4 (≈ 10.7 µM)	> 128	64 (≈ 171 µM)	66	
O=C(COc1ccc(O)cc1)N[C@@H]1C(=O)N2C(C(=O)O)=C(Cl)CS[C@H]12	0.5 (≈ 1.3 µM)	128 (≈ 333 µM)	1 (≈ 2.6 µM)		16 (≈ 41.6 µM)		128 (≈ 333 µM)	64 (≈ 166 µM)	0.06 (≈ 0.156 µM)	1 (≈ 2.6 µM)	> 128		2 (≈ 5.2 µM)	0.125 (≈ 0.325 µM)	64 (≈ 166 µM)	> 128	64 (≈ 166 µM)	21	
O=C(Cc1ccccc1)N[C@@H]1C(=O)N2C(C(=O)O)=CCS[C@H]12	1 (≈ 3.14 µM)	32 (≈ 101 µM)	1 (≈ 3.14 µM)	1 (≈ 3.14 µM)	4 (≈ 12.6 µM)	0.25 (≈ 0.785 µM)	16 (≈ 50.3 µM)	8 (≈ 25.1 µM)	0.25 (≈ 0.785 µM)	1 (≈ 3.14 µM)	4 (≈ 12.6 µM)	1 (≈ 3.14 µM)	4 (≈ 12.6 µM)	1 (≈ 3.14 µM)	8 (≈ 25.1 µM)	64 (≈ 201 µM)	64 (≈ 201 µM)	12	
CC1=C(C(=O)O)N2C(=O)[C@@H](NC(=O)[C@H](N)c3ccccc3)[C@H]2SC1 [CEPHALEXIN ANHYDROUS]				4 (≈ 11.5 µM)								1 (≈ 2.88 µM)							MIC (Streptococcus pyogenes [23]): 0.5 µg/mL (≈ 1.44 µM)
